The values that follow come from ChEMBL document CHEMBL1156826, “Multifunctional antioxidants for the treatment of age-related diseases” (J Med Chem, 2010).

Assay [1] in a line: Binding affinity to Fe(2+) ions assessed as percent parent peaks remaining by electrospray ionization mass spectrometry. Also on record: concentration or dose not given beside the values. The method in brief:
(§1)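 Metal ion stocks (1 mM in double-distilled water) were prepared from ammonium iron(II) sulfate, iron(III) nitrate, copper(I) chloride, copper(II) chloride, zinc chloride, magnesium chloride or calcium chloride. Each was mixed with compound at metal:compound ratios of 10:1, 1:1 and 1:10, keeping the final compound concentration at 50 μM.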

A short description of assay [2]: Binding affinity to Fe(3+) ions assessed as percent parent peaks remaining by electrospray ionization mass spectrometry. Also on record: concentration or dose not given beside the values. Summed up: as §1
The nature of assay [3]: Binding affinity to Cu(1+) ions assessed as percent parent peaks remaining by electrospray ionization mass spectrometry. Also on record: concentration or dose not given beside the values. Summed up:
as §1

A short description of assay [4]: Binding affinity to Cu(2+) ions assessed as percent parent peaks remaining by electrospray ionization mass spectrometry. Also on record: concentration or dose not given beside the values. Summed up: as §1
A short description of assay [5]: Binding affinity to Zn(2+) ions assessed as percent parent peaks remaining by electrospray ionization mass spectrometry. Also on record: concentration or dose not given beside the values. Summed up: as §1
A short description of assay [6]: Binding affinity to Ca(2+) ions assessed as percent parent peaks remaining by electrospray ionization mass spectrometry. Also on record: concentration or dose not given beside the values. The method in brief: as §1
A short description of assay [7]: Binding affinity to Mg(2+) ions assessed as percent parent peaks remaining by electrospray ionization mass spectrometry. Also on record: concentration or dose not given beside the values. Summed up:
as §1

The test system of assay [8] is SRA1. The assay is described as follows: Cytoprotection in human SRA1 cells assessed as protection against H2O2-induced cell death after 2 hrs by MTS assay. The class given is functional, cell-based. Summed up:
(§2)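 Cells are seeded at 1 × 10⁴ per well and pre-treated 1 hr in FBS-free medium with 100 μM compound, then given 1 mM H2O2, or 1 mM H2O2 plus 1 mM iron(II) chloride (Fenton), for 2 hr. After a PBS wash, MTS is added in blank medium for 1.5 hr at 37 °C and read at 490 nm. Results are normalized to cells without H2O2 (100%), mean ± SD of three experiments.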
(In general: Formazan colour is commonly taken as a measure of viable cells.)

Assay [9] concerns SRA1. The assay is described as follows: Cytoprotection in human SRA1 cells assessed as protection against Fenton's reagent-induced cell death after 2 hrs by MTS assay. In kind it is functional, cell-based. Summed up: as §2
Assay [10] relates to ARPE-19. Briefly: Cytoprotection in human ARPE19 cells assessed as protection against Fenton's reagent-induced cell death after 2 hrs by MTS assay. In kind it is functional, cell-based. The method in brief:
as §2

For assay [11], the system named is HAh. The assay is described as follows: Cytoprotection in human HAh cells assessed as protection against Fenton's reagent-induced cell death after 2 hrs by MTS assay. The class given is functional, cell-based. Summed up: as §2
Assay [12] has as its system SRA1. Briefly: Antioxidant activity in human SRA1 cells assessed as inhibition of H2O2-induced reduction of cellular glutathione level after 2 hrs by DTNB method. The class given is functional, cell-based. Summed up:
(§3)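 Cells are pre-incubated 1 hr in FBS-free medium with 100 μM compound, then given 1 mM H2O2, or 1 mM H2O2 plus 1 mM iron(II) chloride (Fenton), for 2 hr. Cells are washed with PBS, scraped and homogenized; supernatant protein is measured by Bradford. Homogenate is deproteinized with 20% TCA, and GSH is read at 412 nm (DTNB). Values are nmol GSH/mg protein, normalized to unexposed cells (100%), in triplicate.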

The subject of assay [13] is SRA1. The assay is described as follows: Antioxidant activity in human SRA1 cells assessed as inhibition of Fenton's reagent-induced reduction of cellular glutathione level after 2 hrs by DTNB method. The class given is functional, cell-based. The method in brief: as §3
In assay [14] the test system is ARPE-19. Briefly: Antioxidant activity in human […] cells assessed as inhibition of Fenton's reagent-induced reduction of cellular glutathione level after 2 hrs by DTNB method. In kind it is functional, cell-based. The method in brief: as §3
The test system of assay [15] is HAh. The assay is described as follows: Antioxidant activity in human HAh cells assessed as inhibition of Fenton's reagent-induced reduction of cellular glutathione level after 2 hrs by DTNB method. The class given is functional, cell-based. Summed up: as §3

The source made the active and inactive calls. The rule behind the calls is not given here.

As to `COc1nc(N2C(=O)CN(S(=O)(=O)N(C)C)CC2=O)nc(OC)c1O`, the Activity in assay [1] stood at 7.5%; in assay [2] it was 8.2%; in assay [3] it was 4%; in assay [4], 3.6%; in assay [5], 14.6%; in assay [6], 100%. In [7], the Activity is 100%. Further, the outcome with SRA1 [8], with SRA1 [9], with ARPE-19 [10], in the assay on HAh [11], with SRA1 [12] and in the assay on SRA1 [13] was Active. For the same molecule, the outcome with ARPE-19 [14] and with HAh [15] was Active.

Consider `CN(C)S(=O)(=O)N1CC(=O)N(c2ncc(O)cn2)C(=O)C1`, for which the Activity in assay [1] amounted to 6.9%; in assay [2], 8.2%; in [3], 4.2%; in assay [4], 3%; in assay [5] it was 12.7%; in [6] it was 100%. Also, in assay [7], the Activity was 100%. Further, the result in the assay on SRA1 [8], in the assay on SRA1 [9], in the assay on ARPE-19 [10], in the assay on HAh [11], in the assay with SRA1 [12] and with SRA1 [13] was Active. Further, the result with ARPE-19 [14] and in the assay with HAh [15] was Active.

On to `CN(C)S(=O)(=O)N1CCN(c2ncc(O)cn2)CC1`, for which the Activity in [1], in assay [2], in [3], in assay [4], in assay [5] and in [6] was 100% in each case. Also, in assay [7], the Activity is 100%. Besides, the result in the assay on SRA1 [8], in the assay on SRA1 [9], in the assay on ARPE-19 [10], in the assay on HAh [11], with SRA1 [12] and in the assay with ARPE-19 [14] was Active. For the same molecule, the outcome in the assay on HAh [15] was Active.

Take `COc1cc(OC)nc(N2CCN(S(=O)(=O)N(C)C)CC2)n1`: the Activity in assay [1], in assay [2], in assay [3], in assay [4], in [5] and in assay [6] was 100% each time. Further, the Activity in assay [7] stood at 100%. The outcome with SRA1 [8] and in the assay with SRA1 [12] was inactive.

In the case of `COc1cc(OC)nc(N2C(=O)CN(S(=O)(=O)N(C)C)CC2=O)n1`, the Activity in assay [1] is 7.3%; in assay [2], 7.6%; in assay [3], 4.1%; in [4], 3.4%; in assay [5], 13.8%; in assay [6], 100%. Besides, in [7], the Activity worked out at 100%. In addition, the result with SRA1 [8] and in the assay with SRA1 [12] was inactive. Further, the outcome in the assay with ARPE-19 [10], with HAh [11], with SRA1 [13], in the assay with ARPE-19 [14] and in the assay with HAh [15] was Active.

`Cc1c(C)c2c(c(C)c1O)CCC(C)(C(=O)O)O2` (stereo unspecified): the result with SRA1 [8] and with HAh [15] was Active.

As for `COc1nc(N2CCN(S(=O)(=O)N(C)C)CC2)nc(OC)c1O`, the Activity in [1], in [2], in assay [3], in [4], in assay [5] and in assay [6] was 100% throughout. In assay [7], the Activity came out at 100%. In addition, the result in the assay with SRA1 [8], in the assay on SRA1 [9], with ARPE-19 [10], in the assay on HAh [11], in the assay on SRA1 [12] and in the assay on ARPE-19 [14] was Active. For the same molecule, the outcome in the assay on HAh [15] was Active.

Regarding `CN(C)S(=O)(=O)N1CC(=O)N(c2ncccn2)C(=O)C1`, the Activity in assay [1] was 8.1%; in [2], 10%; in assay [3], 3.6%; in [4], 4.4%; in assay [5], 15.3%; in [6], 100%. For the same molecule, the Activity in assay [7] was determined as 100%. Moreover, the result in the assay on SRA1 [8] and in the assay with SRA1 [12] was inactive. For the same molecule, the result in the assay on ARPE-19 [10], in the assay on HAh [11], in the assay with SRA1 [13], with ARPE-19 [14] and with HAh [15] was Active.

Turning to `CN(C)S(=O)(=O)N1CCN(c2ncccn2)CC1`, the Activity in assay [1], in [2], in assay [3], in assay [4], in assay [5] and in [6] was 100% in each case. In addition, in [7], the Activity was 100%. For the same molecule, the outcome in the assay on SRA1 [8] and in the assay with SRA1 [12] was inactive.
